Published values from different studies.
Organism: Enterobacter cloacae
Observed: microbial growth

Structure (SMILES)	technique	strain	MIC
C/C(=C\c1ccc(C#N)cc1)C(=O)Nc1ccc(C(=O)N[C@@H](CC(N)=O)C(=O)Nc2ccc(C(=O)Nc3ccc(C(=O)Nc4ccc(C(=O)O)cc4)c(O)c3OC(C)C)cc2)cc1		DSM30054	> 64 µg/mL
CN(C)[C@@H]1C(O)=C(C(N)=O)C(=O)[C@@]2(O)C(O)=C3C(=O)c4c(cc5ccc(CN6CC(F)(F)C6)cc5c4O)C[C@H]3C[C@@H]12	broth dilution	ATCC13047	32 µg/mL
O=C(Nc1ccc2c(c1)OC(F)(F)O2)Nc1ccc(Cl)c(C(F)(F)F)c1		DSM30054	> 100 µM
Cc1c(CN(C)C(=O)/C=C/c2cnc3c(c2)CC(CCN)C(=O)N3)oc2ccccc12.Cl (centres unmarked)	broth dilution	BAA2341	16 µg/mL
CN(C)[C@@H]1C(O)=C(C(N)=O)C(=O)[C@@]2(O)C(O)=C3C(=O)c4c(O)cnc(Cl)c4C[C@H]3C[C@@H]12.Cl	broth dilution	ATCC13047	8 µg/mL
CN(C)CCOc1c2c(c(O)c3cc(CN4CCC4)ccc13)C(=O)C1=C(O)[C@]3(O)C(=O)C(C(N)=O)=C(O)[C@@H](N(C)C)[C@@H]3C[C@@H]1C2	broth dilution	ATCC13047	> 32 µg/mL
CO[C@@H](C(N)=O)[C@H](NC(=O)c1ccc(NC(=O)c2ccc(C#N)cc2)cc1)C(=O)Nc1ccc(C(=O)Nc2ccc(C(=O)Nc3ccc(C(=O)O)cc3)c(O)c2OC(C)C)cc1		DSM30054	> 64 µg/mL
Cc1nc(Cl)c2c(c1O)C(=O)C1=C(O)[C@]3(O)C(=O)C(C(N)=O)=C(O)[C@@H](N(C)C)[C@@H]3C[C@@H]1C2.Cl	broth dilution	ATCC13047	32 µg/mL
C[C@@H](O)[C@H]1C(=O)N2C(C(=O)O)=C(S[C@@H]3CN[C@H](C(=O)N(C)C)C3)[C@H](C)[C@H]12			1.3 µM
CC(C)CNc1nc(Cl)c2c(c1O)C(=O)C1=C(O)[C@]3(O)C(=O)C(C(N)=O)=C(O)[C@@H](N(C)C)[C@@H]3C[C@@H]1C2.Cl.Cl.Cl	broth dilution	ATCC13047	> 32 µg/mL
CNC(=O)c1cc(Oc2ccc(NC(=O)Nc3ccc(Cl)c(C(F)(F)F)c3)cc2)ccn1		DSM30054	> 100 µM
